Tests used:
D(4) dopamine receptor = target: T1, D(4) dopamine receptor (Homo sapiens, UniProt P21917); test: Displacement of [125I]IABN from human dopamine D4 receptor expressed in HEK293 cells; assay type: cell-based
T1 sequence (P21917 whole entry): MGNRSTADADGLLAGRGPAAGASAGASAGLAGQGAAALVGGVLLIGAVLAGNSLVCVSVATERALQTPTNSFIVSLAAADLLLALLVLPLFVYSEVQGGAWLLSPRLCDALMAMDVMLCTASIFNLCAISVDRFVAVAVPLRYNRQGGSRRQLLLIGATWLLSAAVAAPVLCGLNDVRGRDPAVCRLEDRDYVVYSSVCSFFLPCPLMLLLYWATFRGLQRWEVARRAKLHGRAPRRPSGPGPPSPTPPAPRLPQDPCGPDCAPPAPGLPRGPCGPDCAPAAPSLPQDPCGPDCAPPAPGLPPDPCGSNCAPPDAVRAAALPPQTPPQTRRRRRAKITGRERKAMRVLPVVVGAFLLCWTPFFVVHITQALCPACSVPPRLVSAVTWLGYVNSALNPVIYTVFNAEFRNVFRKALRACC
Method in brief: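 Competition binding on HEK 293 cells transfected with human D2L or D4 dopamine receptors; radioligand [125I]IABN displaced by test ligand; Ki values derived.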

Homo sapiens [1] = species: Homo sapiens; test: Selectivity for human dopamine D2L receptor over human dopamine D4 receptor
Homo sapiens [2] = species: Homo sapiens; test: Selectivity for human dopamine D2L receptor over human dopamine D3 receptor
D(2) dopamine receptor [3] = target: T2, D(2) dopamine receptor (Homo sapiens, UniProt P14416); test: Displacement of [125I]IABN from human dopamine D2L receptor expressed in HEK293 cells; assay type: cell-based
D(3) dopamine receptor [4] = target: T3, D(3) dopamine receptor (Homo sapiens, UniProt P35462); test: Displacement of [125I]IABN from human dopamine D3 receptor expressed in HEK293 cells; assay type: cell-based
D(2) dopamine receptor [5] = target: T2, D(2) dopamine receptor; test: Antagonist activity at human dopamine D2 receptor expressed in CHO cells assessed as inhibition of quinpirole stimulated mitogenesis; assay type: functional, cell-based
Method in brief: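 Functional mitogenesis assay in CHO cells transfected with human D2 receptor; antagonism measured as inhibition of quinpirole-stimulated mitogenesis (agonism tested as stimulation); EC50 reported; run via NIDA CTDP contract protocol.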

D(3) dopamine receptor [6] = target: T3, D(3) dopamine receptor; test: Antagonist activity at human dopamine D3 receptor expressed in CHO cells assessed as inhibition of quinpirole stimulated mitogenesis; assay type: functional, cell-based

T3 sequence (P35462 whole entry): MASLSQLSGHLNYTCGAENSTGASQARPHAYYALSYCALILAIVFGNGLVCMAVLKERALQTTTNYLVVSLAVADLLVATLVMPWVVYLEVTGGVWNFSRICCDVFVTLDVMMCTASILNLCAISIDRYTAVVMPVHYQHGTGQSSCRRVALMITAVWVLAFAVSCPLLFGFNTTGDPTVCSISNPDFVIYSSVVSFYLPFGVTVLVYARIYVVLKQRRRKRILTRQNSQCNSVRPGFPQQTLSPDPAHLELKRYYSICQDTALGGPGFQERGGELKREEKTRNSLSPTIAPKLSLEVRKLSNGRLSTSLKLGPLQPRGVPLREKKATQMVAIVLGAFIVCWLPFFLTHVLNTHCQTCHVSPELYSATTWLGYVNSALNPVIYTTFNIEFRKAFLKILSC
T2 sequence (P14416 whole entry): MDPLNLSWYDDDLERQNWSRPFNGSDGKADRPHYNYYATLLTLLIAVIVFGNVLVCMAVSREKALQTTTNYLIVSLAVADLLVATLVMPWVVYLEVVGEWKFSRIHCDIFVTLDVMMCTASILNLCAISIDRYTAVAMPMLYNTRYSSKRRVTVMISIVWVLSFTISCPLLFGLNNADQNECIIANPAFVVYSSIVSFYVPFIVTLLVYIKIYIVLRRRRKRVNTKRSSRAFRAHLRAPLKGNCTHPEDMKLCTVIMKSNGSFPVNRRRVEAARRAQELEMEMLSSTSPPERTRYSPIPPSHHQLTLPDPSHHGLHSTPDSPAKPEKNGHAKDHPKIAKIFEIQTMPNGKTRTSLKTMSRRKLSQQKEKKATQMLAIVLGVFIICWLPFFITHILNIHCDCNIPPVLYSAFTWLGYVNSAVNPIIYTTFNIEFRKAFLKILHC

FC1(c2ccc(Cl)cc2)CCN(Cc2c[nH]c3ccccc23)CC1
Ki (D(4) dopamine receptor): 365 nM | Ratio Ki (Homo sapiens [1]): 3 | Ratio Ki (Homo sapiens [2]): 2 | Ki (D(2) dopamine receptor [3]): 120 nM | Ki (D(3) dopamine receptor [4]): 211 nM

Oc1ccc(C2(O)CCN(Cc3c[nH]c4ccccc34)CC2)cc1
Ki (D(4) dopamine receptor): 1360 nM | Ratio Ki (Homo sapiens [1]): 0.3 | Ratio Ki (Homo sapiens [2]): 3 | Ki (D(2) dopamine receptor [3]): 5360 nM | Ki (D(3) dopamine receptor [4]): 16800 nM

Cn1cc(CN2CCC(O)(c3ccc(Cl)cc3)CC2)c2ccccc21
Ki (D(4) dopamine receptor): 5140 nM | EC50 (D(2) dopamine receptor [5]): 20 nM | Ratio Ki (Homo sapiens [1]): 174 | Ratio Ki (Homo sapiens [2]): 8 | Ki (D(2) dopamine receptor [3]): 29.6 nM | Ki (D(3) dopamine receptor [4]): 238 nM | EC50 (D(3) dopamine receptor [6]): 98.6 nM

NC1(c2ccc(Cl)cc2)CCN(Cc2c[nH]c3ccccc23)CC1
Ki (D(4) dopamine receptor): 2290 nM | Ratio Ki (Homo sapiens [1]): 12 | Ratio Ki (Homo sapiens [2]): 2 | Ki (D(2) dopamine receptor [3]): 184 nM | Ki (D(3) dopamine receptor [4]): 382 nM

OC1(c2ccc(F)cc2)CCN(Cc2c[nH]c3ccccc23)CC1
Ki (D(4) dopamine receptor): 6090 nM | Ratio Ki (Homo sapiens [1]): 48 | Ratio Ki (Homo sapiens [2]): 4 | Ki (D(2) dopamine receptor [3]): 127 nM | Ki (D(3) dopamine receptor [4]): 490 nM

OC1(c2ccc(Cl)c(Cl)c2)CCN(Cc2coc3ccccc23)CC1
Ki (D(4) dopamine receptor): 167 nM | Ratio Ki (Homo sapiens [1]): 8 | Ratio Ki (Homo sapiens [2]): 1 | Ki (D(2) dopamine receptor [3]): 21 nM | Ki (D(3) dopamine receptor [4]): 28 nM

CSc1ccc(C2(O)CCN(Cc3coc4ccccc34)CC2)cc1
Ki (D(4) dopamine receptor): 153 nM | Ratio Ki (Homo sapiens [1]): 3 | Ratio Ki (Homo sapiens [2]): 3 | Ki (D(2) dopamine receptor [3]): 54 nM | Ki (D(3) dopamine receptor [4]): 139 nM

CC1(c2ccc(Cl)cc2)CCN(Cc2c[nH]c3ccccc23)CC1
Ki (D(4) dopamine receptor): 2750 nM | EC50 (D(2) dopamine receptor [5]): 314 nM | Ratio Ki (Homo sapiens [1]): 3 | Ratio Ki (Homo sapiens [2]): 2 | Ki (D(2) dopamine receptor [3]): 992 nM | Ki (D(3) dopamine receptor [4]): 2100 nM | EC50 (D(3) dopamine receptor [6]): 347 nM

OC1(c2cccc(C(F)(F)F)c2)CCN(Cc2c[nH]c3ccccc23)CC1
Ki (D(4) dopamine receptor): 3750 nM | EC50 (D(2) dopamine receptor [5]): 69.1 nM | Ratio Ki (Homo sapiens [1]): 35 | Ratio Ki (Homo sapiens [2]): 5 | Ki (D(2) dopamine receptor [3]): 106 nM | Ki (D(3) dopamine receptor [4]): 570 nM

OC1(Cc2ccc(Cl)cc2)CCN(Cc2c[nH]c3ccccc23)CC1
Ki (D(4) dopamine receptor): 3930 nM | Ratio Ki (Homo sapiens [1]): 1 | Ratio Ki (Homo sapiens [2]): 2 | Ki (D(2) dopamine receptor [3]): 2890 nM | Ki (D(3) dopamine receptor [4]): 5480 nM

OC1(c2ccc(Cl)c(Cl)c2)CCN(Cc2c[nH]c3ccccc23)CC1
Ki (D(4) dopamine receptor): 1100 nM | EC50 (D(2) dopamine receptor [5]): 15.3 nM | Ratio Ki (Homo sapiens [1]): 159 | Ratio Ki (Homo sapiens [2]): 16 | Ki (D(2) dopamine receptor [3]): 6.9 nM | Ki (D(3) dopamine receptor [4]): 111 nM | EC50 (D(3) dopamine receptor [6]): 41.5 nM

OC1(c2ccc(-c3ccccc3)cc2)CCN(Cc2c[nH]c3ccccc23)CC1
Ki (D(4) dopamine receptor): 129 nM | Ratio Ki (Homo sapiens [1]): 1 | Ratio Ki (Homo sapiens [2]): 5 | Ki (D(2) dopamine receptor [3]): 98.4 nM | Ki (D(3) dopamine receptor [4]): 467 nM

OC1(c2cccc(Cl)c2Cl)CCN(Cc2c[nH]c3ccccc23)CC1
Ki (D(4) dopamine receptor): 1550 nM | EC50 (D(2) dopamine receptor [5]): 34.3 nM | Ratio Ki (Homo sapiens [1]): 59 | Ratio Ki (Homo sapiens [2]): 10 | Ki (D(2) dopamine receptor [3]): 26.1 nM | Ki (D(3) dopamine receptor [4]): 273 nM | EC50 (D(3) dopamine receptor [6]): 232 nM

N#CC1(c2ccc(Cl)cc2)CCN(Cc2c[nH]c3ccccc23)CC1
Ki (D(4) dopamine receptor): 2270 nM | EC50 (D(2) dopamine receptor [5]): 225 nM | Ratio Ki (Homo sapiens [1]): 11 | Ratio Ki (Homo sapiens [2]): 3 | Ki (D(2) dopamine receptor [3]): 199 nM | Ki (D(3) dopamine receptor [4]): 684 nM

OC1(c2cccc(Cl)c2)CCN(Cc2c[nH]c3ccccc23)CC1
Ki (D(4) dopamine receptor): 3540 nM | EC50 (D(2) dopamine receptor [5]): 83.4 nM | Ratio Ki (Homo sapiens [1]): 27 | Ratio Ki (Homo sapiens [2]): 3 | Ki (D(2) dopamine receptor [3]): 129 nM | Ki (D(3) dopamine receptor [4]): 450 nM

OC1(c2ccc(Cl)cc2)CCN(Cc2coc3ccccc23)CC1
Ki (D(4) dopamine receptor): 404 nM | Ratio Ki (Homo sapiens [1]): 19 | Ratio Ki (Homo sapiens [2]): 3 | Ki (D(2) dopamine receptor [3]): 21 nM | Ki (D(3) dopamine receptor [4]): 53 nM

OCC1(c2ccc(Cl)cc2)CCN(Cc2c[nH]c3ccccc23)CC1
Ki (D(4) dopamine receptor): 1940 nM | Ratio Ki (Homo sapiens [1]): 1 | Ratio Ki (Homo sapiens [2]): 0.04 | Ki (D(2) dopamine receptor [3]): 2370 nM | Ki (D(3) dopamine receptor [4]): 106 nM

Cc1[nH]c2ccccc2c1CN1CCC(O)(c2ccc(Cl)cc2)CC1
Ki (D(4) dopamine receptor): 2990 nM | EC50 (D(2) dopamine receptor [5]): 2.13 nM | Ratio Ki (Homo sapiens [1]): 194 | Ratio Ki (Homo sapiens [2]): 3 | Ki (D(2) dopamine receptor [3]): 15.4 nM | Ki (D(3) dopamine receptor [4]): 44.1 nM | EC50 (D(3) dopamine receptor [6]): 20.2 nM

OC1(c2ccc(Cl)cc2)CCN(Cc2n[nH]c3ccccc23)CC1
Ki (D(4) dopamine receptor): 2150 nM | Ratio Ki (Homo sapiens [1]): 4 | Ratio Ki (Homo sapiens [2]): 1 | Ki (D(2) dopamine receptor [3]): 548 nM | Ki (D(3) dopamine receptor [4]): 440 nM

From ChEMBL document CHEMBL1138415, “Analogues of the dopamine D2 receptor antagonist L741,626: Binding, function, and SAR” (Bioorg Med Chem Lett, 2007)
